The target in data set [1] is T1, Beta-lactamase OXA-48 (Klebsiella pneumoniae, UniProt Q6XEC0). In words: Binding affinity to native signal deficient and TEV cleavage site containing His-tagged Klebsiella pneumoniae OXA-48 expressed in Escherichia coli assessed as dissociation constant by SPR assay.
Data set [2] deals with T1, Beta-lactamase OXA-48. In words: Inhibition of native signal containing Klebsiella pneumoniae OXA-48 using nitrocefin substrate pre-incubated for 5 mins before substrate addition.
In data set [3] the target is Beta-lactamase OXA-48 (Klebsiella pneumoniae) (UniProt Q6XEC0). In words: Inhibition of native signal containing Klebsiella pneumoniae OXA-48 at 1.5 uM using nitrocefin substrate pre-incubated for 5 mins before substrate addition. Summed up:
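Avibactam dilution series (50 nM–20 µM) was preincubated about 5 min with 100 pM nOXA-48, then started with 25 µM nitrocefin. Buffer was phosphate pH 7.0 with 50 mM NaHCO3 and 0.2 mg/ml BSA, at 25 °C. Competition read-out from initial hydrolysis rates.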

The nature of data set [4]: Inhibition of beta-lactamase VIM-2 (unknown origin).
Data set [5] concerns the target T1, Beta-lactamase OXA-48. Briefly: Binding affinity to native signal deficient and TEV cleavage site containing His-tagged Klebsiella pneumoniae OXA-48 expressed in Escherichia coli assessed as dissociation rate constant by SPR assay. Summed up: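 tOXA-48 (E. coli BL21 Star (DE3) pRARE, His tag removed by TEV, cation-exchange polished) amine-coupled to CM5 chip (~5000 RU, from 25 µg/mL in 10 mM MES pH 5.5). Fragments 2-fold series 118-900 µM (or 1.8-900 µM), double-referenced, steady-state fit. Meropenem 62.5 nM-32 µM, 1:1 kinetic fit.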

Data set [6] concerns the target Beta-lactamase OXA-48 (Klebsiella pneumoniae) (UniProt Q6XEC0). In words: Binding affinity to native signal deficient and TEV cleavage site containing His-tagged Klebsiella pneumoniae OXA-48 expressed in Escherichia coli assessed as association rate constant by SPR assay. Summed up:
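SPR with tOXA-48 amine-coupled to a CM5 chip (~5000 RU, immobilised from 10 mM MES pH 5.5). Meropenem was injected as a 2-fold series, 62.5 nM-32 µM, at 30 µL/min, with 60 s contact and 240 s dissociation. Sensorgrams were double-referenced and fitted to a 1:1 kinetic model.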

Substrate in data set [7]: CO/N=C(\C(=O)N[C@@H]1C(=O)N2C(C(=O)[O-])=C(C[N+]3(C)CCCC3)CS[C@H]12)c1csc(N)n1
Briefly: (§1) Activity of native signal containing Klebsiella pneumoniae OXA-48 by Michaelis-Menten kinetics assay. Summed up: (§2)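 Steady-state kinetics of nOXA-48 at 25 °C in 100 mM sodium phosphate pH 7.0, 50 mM NaHCO3, 0.2 mg/ml BSA. Substrates were ampicillin, benzylpenicillin, cefepime, CENTA, meropenem, imipenem and nitrocefin, each over its own concentration range, with 100 pM–140 nM enzyme. Reactions were enzyme-started and followed spectrophotometrically. Velocities came from the linear phase, fitted to Michaelis-Menten.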

Substrate in data set [8]: CC1(C)S[C@@H]2[C@H](NC(=O)Cc3ccccc3)C(=O)N2[C@H]1C(=O)O
The description is as §1. Summed up:
as §2

Substrate in data set [9]: C[C@@H](O)[C@H]1C(=O)N2C(C(=O)O)=C(S[C@@H]3CN[C@H](C(=O)N(C)C)C3)[C@H](C)[C@H]12
The data set is described as §1. Summed up: as §2

Substrate in data set [10]: O=C(Cc1cccs1)N[C@@H]1C(=O)N2C(C(=O)O)=C(CSc3ccc([N+](=O)[O-])c(C(=O)O)c3)CS[C@H]12
Described as §1. Summed up: as §2

Substrate in data set [11]: CC1(C)S[C@@H]2[C@H](NC(=O)[C@H](N)c3ccccc3)C(=O)N2[C@H]1C(=O)O
The description is as §1. Summed up: as §2

Substrate in data set [12]: O=C(Cc1cccs1)N[C@@H]1C(=O)N2C(C(=O)O)=C(/C=C/c3ccc([N+](=O)[O-])cc3[N+](=O)[O-])CS[C@H]12
Described as §1. Summed up:
as §2

Substrate in data set [13]: C[C@@H](O)[C@H]1C(=O)N2C(C(=O)O)=C(SCCNC=N)C[C@H]12
The data set is described as §1. Summed up: as §2

Substrate in data set [14]: O=C(Cc1cccs1)N[C@@H]1C(=O)N2C(C(=O)O)=C(/C=C/c3ccc([N+](=O)[O-])cc3[N+](=O)[O-])CS[C@H]12
In words: Activity of native signal deficient and TEV cleavage site containing His-tagged Klebsiella pneumoniae OXA-48 expressed in Escherichia coli by Michaelis-Menten kinetics assay. Summed up:
(§3)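 His-tag-removed tOXA-48 from E. coli BL21 Star (DE3) pRARE, purified by HisTrap, TEV cleavage and cation exchange. Hydrolysis of nitrocefin (10-300 µM) was read at 482 nm with 1 nM enzyme. Buffer was 100 mM phosphate pH 7.0, 50 mM NaHCO3, 0.2 mg/ml BSA at 25 °C. Enzyme-started; linear-phase rates were fitted to Michaelis-Menten.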

Substrate in data set [15]: CO/N=C(\C(=O)N[C@@H]1C(=O)N2C(C(=O)[O-])=C(C[N+]3(C)CCCC3)CS[C@H]12)c1csc(N)n1
In words: (§4) Activity of native signal containing Klebsiella pneumoniae OXA-48 assessed as ratio of Kcat to Km by Michaelis-Menten kinetics assay. Summed up: as §2

Substrate in data set [16]: CC1(C)S[C@@H]2[C@H](NC(=O)Cc3ccccc3)C(=O)N2[C@H]1C(=O)O
Described as §4. Summed up:
as §2

Substrate in data set [17]: C[C@@H](O)[C@H]1C(=O)N2C(C(=O)O)=C(S[C@@H]3CN[C@H](C(=O)N(C)C)C3)[C@H](C)[C@H]12
The data set is described as §4. Summed up:
as §2

Substrate in data set [18]: O=C(Cc1cccs1)N[C@@H]1C(=O)N2C(C(=O)O)=C(CSc3ccc([N+](=O)[O-])c(C(=O)O)c3)CS[C@H]12
Described as §4. Summed up:
as §2

Substrate in data set [19]: CC1(C)S[C@@H]2[C@H](NC(=O)[C@H](N)c3ccccc3)C(=O)N2[C@H]1C(=O)O
The description is as §4. Summed up:
as §2

Substrate in data set [20]: O=C(Cc1cccs1)N[C@@H]1C(=O)N2C(C(=O)O)=C(/C=C/c3ccc([N+](=O)[O-])cc3[N+](=O)[O-])CS[C@H]12
The description is as §4. Summed up: as §2

Substrate in data set [21]: C[C@@H](O)[C@H]1C(=O)N2C(C(=O)O)=C(SCCNC=N)C[C@H]12
The data set is described as §4. Summed up:
as §2

Substrate in data set [22]: O=C(Cc1cccs1)N[C@@H]1C(=O)N2C(C(=O)O)=C(/C=C/c3ccc([N+](=O)[O-])cc3[N+](=O)[O-])CS[C@H]12
Briefly: Activity of native signal deficient and TEV cleavage site containing His-tagged Klebsiella pneumoniae OXA-48 expressed in Escherichia coli assessed as ratio of Kcat to Km by Michaelis-Menten kinetics assay. Summed up: as §3

Active and inactive are the calls of the source. The rule behind the calls is not given here.

As for `c1ccc(-c2ccncc2)cc1`, the Kd on Beta-lactamase OXA-48 [1] is greater than 1000 µM. On Beta-lactamase OXA-48 [2], this molecule displayed an IC50 greater than 2000 µM.

In the case of `NC(=O)[C@@H]1CC[C@@H]2CN1C(=O)N2OS(=O)(=O)O`, the inhibition in data set [3] stood at 50%.

For `CC(=O)c1cccc(-c2ccncc2)c1`, on Beta-lactamase OXA-48 [1], the Kd is greater than 1000 µM. The IC50 on Beta-lactamase OXA-48 [2] is greater than 2000 µM.

As to `O=C(O)c1ccc2[nH]ccc2c1`, on Beta-lactamase OXA-48 [1], the Kd amounted to 1380 µM. In addition, the IC50 against Beta-lactamase OXA-48 [2] worked out at 1390 µM.

For `O=C(O)c1ccc2ccncc2c1`, the Kd on Beta-lactamase OXA-48 [1] was determined as 1180 µM. The molecule also had an IC50 at Beta-lactamase OXA-48 [2] of 2200 µM.

`O=C(O)c1cccc(-c2nccs2)c1`: the Kd on Beta-lactamase OXA-48 [1] was determined as 310 µM. At Beta-lactamase OXA-48 [2], the IC50 was 250 µM.

Regarding `O=C(O)c1cc(-c2ccncc2)cc(-c2ccncc2)c1`, the Kd on Beta-lactamase OXA-48 [1] turned out to be 50 µM. Also, the inhibition entry in data set [4] is “Active”. This molecule also displayed an IC50 on Beta-lactamase OXA-48 [2] of 18 µM.

As for `O=C(O)c1ccc(Oc2ccccc2)cc1`, the Kd on Beta-lactamase OXA-48 [1] turned out to be 660 µM. The same molecule displayed a half-inhibitory concentration (IC50) on Beta-lactamase OXA-48 [2] of 870 µM.

Consider `O=C(O)c1cccc(C#Cc2ccccc2)c1`, for which half-maximal inhibition at Beta-lactamase OXA-48 [2] (IC50) was put at 480 µM.

Turning to `O=C(O)c1ccccn1` [2-PICOLINIC ACID], on Beta-lactamase OXA-48 [1], the Kd is greater than 1000 µM. In addition, the IC50 against Beta-lactamase OXA-48 [2] was greater than 2000 µM.

Consider `O=C(O)c1cccc(-c2ccncc2)c1`, for which, on Beta-lactamase OXA-48 [1], the equilibrium dissociation constant (Kd) was 280 µM. On Beta-lactamase OXA-48 [2], this molecule had an IC50 of 250 µM.

Take `O=C(O)c1cccc(-c2ccccc2)c1`: the equilibrium dissociation constant (Kd) on Beta-lactamase OXA-48 [1] worked out at 370 µM. Besides, 260 µM corresponded to half-maximal inhibition against Beta-lactamase OXA-48 [2] (IC50).

With `Nc1cccnc1-c1cccc(C(=O)O)c1`, at Beta-lactamase OXA-48 [1], the Kd is 330 µM. This molecule showed a half-maximal inhibitory concentration (IC50) at Beta-lactamase OXA-48 [2] of 180 µM.

`O=C(O)CSc1ccnc2cc(Cl)ccc12` returned a half-maximal inhibitory concentration (IC50) against Beta-lactamase OXA-48 [2] of 220 µM.

As to `Cc1cc2ccc(C(=O)O)cc2cn1`, the Kd on Beta-lactamase OXA-48 [1] was found to be 700 µM. Besides, on Beta-lactamase OXA-48 [2], the IC50 was 1020 µM.

Turning to `O=C(O)CCCc1c[nH]c2ccccc12`, on Beta-lactamase OXA-48 [1], the Kd was determined as 430 µM. The molecule further registered a concentration for half-maximal inhibition (IC50) against Beta-lactamase OXA-48 [2] of 480 µM.

In the case of `C[C@@H](O)[C@H]1C(=O)N2C(C(=O)O)=C(S[C@@H]3CN[C@H](C(=O)N(C)C)C3)[C@H](C)[C@H]12` [MEROPENEM], on Beta-lactamase OXA-48 [1], the Kd came out at 0.85 µM. The koff on Beta-lactamase OXA-48 [5] was found to be 0.3463 s⁻¹. In [6], the Ka came to 4 ×10⁴ /M/s.

As for `O=C(O)c1cccc(-c2cccnc2)c1`, at Beta-lactamase OXA-48 [1], the Kd worked out at 280 µM. In addition, the IC50 against Beta-lactamase OXA-48 [2] was 240 µM.

B1: Beta-lactamase OXA-48 (Klebsiella pneumoniae), Q6XEC0 (protein)
chain: MRVLALSAVFLVASIIGMPAVAKEWQENKSWNAHFTEHKSQGVVVLWNENKQQGFTNNLKRANQAFLPASTFKIPNSLIALDLGVVKDEHQVFKWDGQTRDIATWNRDHNLITAMKYSVVPVYQEFARQIGEARMSKMLHAFDYGNEDISGNVDSFWLDGGIRISATEQISFLRKLYHNKLHVSERSQRIVKQAMLTEANGDYIIRAKTGYSTRIEPKIGWWVGWVELDDNVWFFAMNMDMPTSDGLGLRQAITKEVLKQEKIIP
B1: the Michaelis-Menten constant (Km) in data set [7] came out at 300 µM; in [8] it was 700 µM; in data set [9] it was 1 µM; in [10], 24 µM; in data set [11] it was 150 µM; in data set [12] it was 90 µM. In addition, the Km came to 7.9 µM in data set [13] and 150 µM in data set [14]. For the same molecule, the kcat in [7] is 9 s⁻¹; in [8], 8000 s⁻¹; in data set [9] it was 0.098 s⁻¹; in data set [10] it was 0.66 s⁻¹; in data set [11], 560 s⁻¹; in data set [12], 1500 s⁻¹. The kcat came to 4.5 s⁻¹ in [13] and 2300 s⁻¹ in data set [14]. Also, the kcat/Km stood at 3 ×10⁴ /M/s in data set [15]; 1.1 ×10⁷ /M/s in data set [16]; 9.8 ×10⁴ /M/s in [17]; 2.8 ×10⁴ /M/s in data set [18]; 3.7 ×10⁶ /M/s in data set [19]; 1.7 ×10⁷ /M/s in [20]. Further, the kcat/Km in data set [21] is 5.7 ×10⁵ /M/s; in data set [22], 1.5 ×10⁷ /M/s.

(Values after ChEMBL document CHEMBL3860021, “Screening and Design of Inhibitor Scaffolds for the Antibiotic Resistance Oxacillinase-48 (OXA-48) through Surface Plasmon Resonance Screening” (J Med Chem, 2016).)
